Legend:
Assay type in all cases: cell-based
[1] = test system: PC6-3 cells; experiment: Extracellular dopamine metabolites; conditions: 300 μM
In short: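 NGF-differentiated PC6-3 cells were given test compound (0, 10, 25, 50, 100 or 300 μM; 0.6% DMSO) in HEPES-buffered saline, pH 7.4. Extracellular aliquots taken at 0, 1 and 4 h went into 5% perchloric acid and were centrifuged. DOPAL, DOPAC and DOPET were run on isocratic C18 HPLC (0.1% TFA, 6% ACN), read at 202/280 nm, and quantified against standard curves. Mean ± SD, n = 3.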

[2] = test system: PC6-3 cells; experiment: DA-supplemented dopamine metabolism; conditions: 10 μM dieldrin, cells spiked with 100 μM DA 15 min prior, 4 h, vs control
In short: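 PC6-3 cells seeded at 6 × 10^4 cells/well, NGF-differentiated (50 ng/mL, 4 days), and given 100 μM DA 15 min before 4 h exposure to test compound (10, 30, 100 or 300 μM) in HEPES-buffered saline. Extracellular DOPAL was measured by capillary C18 HPLC with photodiode-array detection and quantified against a standard curve. Reported as % control; mean ± SEM, n = 3 or 4.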

[3] = test system: PC6-3 cells; experiment: Cytotoxicity by lactate dehydrogenase; conditions: 4 h, even at high concentrations (900 μM)

For `ClC1=C(Cl)C2(Cl)C3CC4OC4CC3C1(Cl)C2(Cl)Cl` (stereo not drawn) [desmethylene dieldrin, 1,8,9,10,11,11-Hexachloro-4,5-epoxy-2,3-7,6-endotricyclo[6.2.1.0^2,7]undec-9-ene], the “increase of extracellular DOPAL concentration” value [1] was 10 fold.

With `ClC1=C(Cl)[C@]2(Cl)[C@@H]3[C@@H]4C[C@@H]([C@H]5O[C@@H]45)[C@@H]3[C@@]1(Cl)C2(Cl)Cl` [dieldrin] the “increase in extracellular DOPAL levels” value [2] was ~200%.

For `ClC1=C(Cl)C2(Cl)C3C4CC(C5OC45)C3C1(Cl)C2(Cl)Cl` (stereo not drawn) [endrin], the “cytotoxicity (LDH release)” value [3] was “no cytotoxicity”.
